In ChEMBL document CHEMBL1255255, “Highly variable penicillin resistance determinants PBP 2x, PBP 2b, and PBP 1a in isolates of two Streptococcus pneumoniae clonal groups, Poland 23F-16 and Poland 6B-20” (2008):
Numbering of substitutions follows the chain as printed. ≈ marks a conversion by molar mass, not a printed value. Calls of active or inactive are those of the source. No cut-off for these calls is given here.

Experiments:
[1] = test system: Streptococcus pneumoniae; test: Antimicrobial activity against Streptococcus pneumoniae ATCC BAA-343; type: functional
[2] = test system: Streptococcus pneumoniae; test: Antimicrobial activity against Streptococcus pneumoniae isolate k-637 obtained from CSF of patient; type: functional
[3] = test system: Streptococcus pneumoniae; test: Antimicrobial activity against Streptococcus pneumoniae isolate 2904 obtained from blood of patient; type: functional
[4] = test system: Streptococcus pneumoniae; test: Antimicrobial activity against Streptococcus pneumoniae isolate k-598 obtained from bronchoalveolar lavage fluid of patient; type: functional; conditions: Lung
[5] = test system: Streptococcus pneumoniae; test: Antimicrobial activity against Streptococcus pneumoniae isolate 187 obtained from bronchoalveolar lavage fluid of patient; type: functional; conditions: isolate 187, Lung
[6] = test system: Streptococcus pneumoniae; test: Antimicrobial activity against Streptococcus pneumoniae isolate 909 obtained from bronchoalveolar lavage fluid of patient; type: functional; conditions: isolate 909, Lung
[7] = test system: Streptococcus pneumoniae; test: Antimicrobial activity against Streptococcus pneumoniae isolate 40 obtained from blood of patient; type: functional
[8] = test system: Streptococcus pneumoniae; test: Antimicrobial activity against Streptococcus pneumoniae isolate k-585 obtained from bronchoalveolar lavage fluid of patient; type: functional; conditions: isolate k-585, Lung
[9] = test system: Streptococcus pneumoniae; test: Antimicrobial activity against Streptococcus pneumoniae ATCC BAA-612; type: functional
[10] = test system: Streptococcus pneumoniae; test: Antimicrobial activity against Streptococcus pneumoniae isolate k-421 obtained from ear of patient; type: functional
[11] = test system: Streptococcus pneumoniae; test: Antimicrobial activity against Streptococcus pneumoniae isolate 4134 obtained from sputum of patient; type: functional
[12] = test system: Streptococcus pneumoniae; test: Antimicrobial activity against Streptococcus pneumoniae isolate 657 obtained from sputum of patient; type: functional
[13] = test system: Streptococcus pneumoniae; test: Antimicrobial activity against Streptococcus pneumoniae isolate 2907 obtained from sinusitis of patient; type: functional
[14] = molecular target: T1, Penicillin-binding protein 1A (Streptococcus pneumoniae serotype 4 (strain ATCC BAA-334 / TIGR4)) (UniProt Q04707); test: Binding affinity to PBP 1a in Streptococcus pneumoniae isolate k-637 at 1.1 ng/ml to 1.1 ug /ml
T1 sequence (whole entry): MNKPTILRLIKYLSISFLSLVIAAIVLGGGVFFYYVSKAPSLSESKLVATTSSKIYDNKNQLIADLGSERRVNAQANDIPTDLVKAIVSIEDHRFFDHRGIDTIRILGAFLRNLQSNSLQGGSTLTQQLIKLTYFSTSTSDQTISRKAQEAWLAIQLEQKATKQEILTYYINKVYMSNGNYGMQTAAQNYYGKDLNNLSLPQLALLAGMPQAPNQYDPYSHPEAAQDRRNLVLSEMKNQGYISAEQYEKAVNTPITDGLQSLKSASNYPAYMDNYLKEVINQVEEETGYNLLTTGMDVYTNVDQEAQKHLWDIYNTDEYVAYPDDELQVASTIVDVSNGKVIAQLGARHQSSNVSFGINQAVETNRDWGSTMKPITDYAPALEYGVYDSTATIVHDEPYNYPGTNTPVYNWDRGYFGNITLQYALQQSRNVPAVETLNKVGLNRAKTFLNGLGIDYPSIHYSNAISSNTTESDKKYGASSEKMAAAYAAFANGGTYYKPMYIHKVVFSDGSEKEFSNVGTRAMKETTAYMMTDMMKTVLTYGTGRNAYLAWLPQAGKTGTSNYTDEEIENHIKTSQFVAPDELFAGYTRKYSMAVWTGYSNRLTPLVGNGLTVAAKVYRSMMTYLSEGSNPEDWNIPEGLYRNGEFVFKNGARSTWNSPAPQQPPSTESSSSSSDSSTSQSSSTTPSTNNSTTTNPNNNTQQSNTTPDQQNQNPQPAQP
Method in brief: (§1)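 Cells grown at 37°C without aeration in C medium with 0.2% yeast extract, monitored by nephelometry, harvested at 80 to 100 nephelometry units and resuspended in 20 mM sodium phosphate (pH 7.2) with 0.2% Triton X-100. Lysate aliquots labeled with decreasing Bocillin FL (1.1, 0.36, 0.11, 0.036 μg/ml, onward) for 30 min at 37°C. PBPs were resolved by SDS-PAGE (7.5% resolving gel) and read by fluorescence imaging.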

[15] = molecular target: T2, Penicillin-binding protein 2X (Streptococcus pneumoniae R6) (UniProt P59676); test: Binding affinity to PBP 2x in Streptococcus pneumoniae R6 at 1.1 ng/ml to 1.1 ug /ml; method in brief: as §1
T2 sequence (whole entry): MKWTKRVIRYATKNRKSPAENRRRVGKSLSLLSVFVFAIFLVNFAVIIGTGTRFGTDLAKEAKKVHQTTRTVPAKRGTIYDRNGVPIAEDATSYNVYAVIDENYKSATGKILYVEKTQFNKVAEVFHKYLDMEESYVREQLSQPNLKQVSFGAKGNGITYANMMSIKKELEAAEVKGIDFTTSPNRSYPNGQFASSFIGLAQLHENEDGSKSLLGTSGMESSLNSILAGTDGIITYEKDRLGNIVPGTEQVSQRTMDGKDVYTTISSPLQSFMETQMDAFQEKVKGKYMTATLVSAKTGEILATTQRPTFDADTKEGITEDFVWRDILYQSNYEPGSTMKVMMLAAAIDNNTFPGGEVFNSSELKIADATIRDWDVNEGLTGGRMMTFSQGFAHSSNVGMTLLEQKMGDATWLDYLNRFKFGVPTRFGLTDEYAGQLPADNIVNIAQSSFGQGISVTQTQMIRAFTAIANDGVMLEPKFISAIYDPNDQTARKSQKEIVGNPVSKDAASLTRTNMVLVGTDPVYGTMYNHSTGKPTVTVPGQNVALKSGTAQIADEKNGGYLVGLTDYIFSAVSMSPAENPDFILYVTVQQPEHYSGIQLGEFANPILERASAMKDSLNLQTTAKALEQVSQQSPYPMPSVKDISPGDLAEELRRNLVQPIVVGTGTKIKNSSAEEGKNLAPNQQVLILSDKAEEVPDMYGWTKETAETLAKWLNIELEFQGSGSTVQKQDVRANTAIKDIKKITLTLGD

[16] = molecular target: T3, Penicillin-binding protein 2x (Streptococcus pneumoniae serotype 4 (strain ATCC BAA-334 / TIGR4)) (UniProt P14677); test: Binding affinity to PBP 2x in Streptococcus pneumoniae isolate k-421 at 1.1 ng/ml to 1.1 ug /ml; method in brief: as §1
T3 sequence (whole entry): T2 sequence (whole entry) with M385T

[17] = molecular target: T3, Penicillin-binding protein 2x (Streptococcus pneumoniae serotype 4 (strain ATCC BAA-334 / TIGR4)); test: Binding affinity to PBP 2x in Streptococcus pneumoniae isolate 909 at 1.1 ng/ml to 1.1 ug /ml; method in brief: as §1

CO/N=C(\C(=O)N[C@@H]1C(=O)N2C(C(=O)[O-])=C(C[N+]3(C)CCCC3)CS[C@H]12)c1csc(N)n1 [CEFEPIME]
MIC [1]: 4 µg/mL (≈ 8.32 µM)
MIC [2]: 2 µg/mL (≈ 4.16 µM)
MIC [3]: 1 µg/mL (≈ 2.08 µM)
MIC [4]: 8 µg/mL (≈ 16.6 µM)
MIC [5]: 2 µg/mL (≈ 4.16 µM)
MIC [6]: 1 µg/mL (≈ 2.08 µM)
MIC [7]: 1 µg/mL (≈ 2.08 µM)
MIC [8]: 1 µg/mL (≈ 2.08 µM)
MIC [9]: 0.25 µg/mL (≈ 0.52 µM)
MIC [10]: 1 µg/mL (≈ 2.08 µM)
MIC [11]: 1 µg/mL (≈ 2.08 µM)
MIC [12]: 0.06 µg/mL (≈ 0.125 µM)
MIC [13]: 0.25 µg/mL (≈ 0.52 µM)

CO/N=C(\C(=O)N[C@@H]1C(=O)N2C(C(=O)O)=C(CSc3nc(=O)c(O)nn3C)CS[C@H]12)c1csc(N)n1 [CEFTRIAXONE]
MIC [1]: 4 µg/mL (≈ 7.21 µM)
MIC [2]: 0.5 µg/mL (≈ 0.902 µM)
MIC [3]: 2 µg/mL (≈ 3.61 µM)
MIC [4]: 4 µg/mL (≈ 7.21 µM)
MIC [5]: 4 µg/mL (≈ 7.21 µM)
MIC [6]: 1 µg/mL (≈ 1.8 µM)
MIC [7]: 4 µg/mL (≈ 7.21 µM)
MIC [8]: 0.25 µg/mL (≈ 0.451 µM)
MIC [9]: 0.06 µg/mL (≈ 0.108 µM)
MIC [10]: 1 µg/mL (≈ 1.8 µM)
MIC [11]: 0.25 µg/mL (≈ 0.451 µM)
MIC [12]: 0.06 µg/mL (≈ 0.108 µM)
MIC [13]: 0.25 µg/mL (≈ 0.451 µM)

CO/N=C(\C(=O)N[C@@H]1C(=O)N2C(C(=O)O)=C(COC(N)=O)CS[C@H]12)c1ccco1 [CEFUROXIME]
MIC [1]: 8 µg/mL (≈ 18.9 µM)
MIC [2]: 4 µg/mL (≈ 9.43 µM)
MIC [3]: 16 µg/mL (≈ 37.7 µM)
MIC [4]: > 32 µg/mL
MIC [5]: > 32 µg/mL
MIC [6]: 8 µg/mL (≈ 18.9 µM)
MIC [7]: 32 µg/mL (≈ 75.4 µM)
MIC [8]: 2 µg/mL (≈ 4.71 µM)
MIC [9]: 0.12 µg/mL (≈ 0.283 µM)
MIC [10]: 2 µg/mL (≈ 4.71 µM)
MIC [11]: 2 µg/mL (≈ 4.71 µM)
MIC [12]: 0.12 µg/mL (≈ 0.283 µM)
MIC [13]: 0.25 µg/mL (≈ 0.589 µM)

C[C@@H](O)[C@H]1C(=O)N2C(C(=O)O)=C(S[C@@H]3CN[C@H](C(=O)N(C)C)C3)[C@H](C)[C@H]12 [MEROPENEM]
MIC [1]: 0.5 µg/mL (≈ 1.3 µM)
MIC [2]: 0.5 µg/mL (≈ 1.3 µM)
MIC [3]: 0.5 µg/mL (≈ 1.3 µM)
MIC [4]: 0.5 µg/mL (≈ 1.3 µM)
MIC [5]: 0.5 µg/mL (≈ 1.3 µM)
MIC [6]: 0.25 µg/mL (≈ 0.652 µM)
MIC [7]: 0.5 µg/mL (≈ 1.3 µM)
MIC [8]: 0.25 µg/mL (≈ 0.652 µM)
MIC [9]: 0.06 µg/mL (≈ 0.156 µM)
MIC [10]: 0.25 µg/mL (≈ 0.652 µM)
MIC [11]: 0.25 µg/mL (≈ 0.652 µM)
MIC [12]: 0.06 µg/mL (≈ 0.156 µM)
MIC [13]: 0.12 µg/mL (≈ 0.313 µM)

CC1(C)S[C@@H]2[C@H](NC(=O)[C@H](N)c3ccc(O)cc3)C(=O)N2[C@H]1C(=O)O [AMOXICILLIN]
MIC [1]: 2 µg/mL (≈ 5.47 µM)
MIC [2]: 2 µg/mL (≈ 5.47 µM)
MIC [3]: 2 µg/mL (≈ 5.47 µM)
MIC [4]: 16 µg/mL (≈ 43.8 µM)
MIC [5]: 16 µg/mL (≈ 43.8 µM)
MIC [6]: 8 µg/mL (≈ 21.9 µM)
MIC [7]: 8 µg/mL (≈ 21.9 µM)
MIC [8]: 4 µg/mL (≈ 10.9 µM)
MIC [9]: 0.12 µg/mL (≈ 0.328 µM)
MIC [10]: 2 µg/mL (≈ 5.47 µM)
MIC [11]: 1 µg/mL (≈ 2.74 µM)
MIC [12]: 0.06 µg/mL (≈ 0.164 µM)
MIC [13]: 0.25 µg/mL (≈ 0.684 µM)

CO/N=C(\C(=O)N[C@@H]1C(=O)N2C(C(=O)O)=C(COC(C)=O)CS[C@H]12)c1csc(N)n1 [CEFOTAXIME]
MIC [1]: 4 µg/mL (≈ 8.78 µM)
MIC [2]: 1 µg/mL (≈ 2.2 µM)
MIC [3]: 4 µg/mL (≈ 8.78 µM)
MIC [4]: 16 µg/mL (≈ 35.1 µM)
MIC [5]: 8 µg/mL (≈ 17.6 µM)
MIC [6]: 2 µg/mL (≈ 4.39 µM)
MIC [7]: 4 µg/mL (≈ 8.78 µM)
MIC [8]: 1 µg/mL (≈ 2.2 µM)
MIC [9]: 0.06 µg/mL (≈ 0.132 µM)
MIC [10]: 2 µg/mL (≈ 4.39 µM)
MIC [11]: 0.5 µg/mL (≈ 1.1 µM)
MIC [12]: 0.06 µg/mL (≈ 0.132 µM)
MIC [13]: 0.25 µg/mL (≈ 0.549 µM)

CC1(C)S[C@@H]2[C@H](NC(=O)Cc3ccccc3)C(=O)N2[C@H]1C(=O)O [PENICILLIN G]
MIC [1]: 8 µg/mL (≈ 23.9 µM)
MIC [2]: 8 µg/mL (≈ 23.9 µM)
MIC [3]: 4 µg/mL (≈ 12 µM)
MIC [4]: 8 µg/mL (≈ 23.9 µM)
MIC [5]: 8 µg/mL (≈ 23.9 µM)
MIC [6]: 4 µg/mL (≈ 12 µM)
MIC [7]: 8 µg/mL (≈ 23.9 µM)
MIC [8]: 4 µg/mL (≈ 12 µM)
MIC [9]: 0.12 µg/mL (≈ 0.359 µM)
MIC [10]: 2 µg/mL (≈ 5.98 µM)
MIC [11]: 2 µg/mL (≈ 5.98 µM)
MIC [12]: 0.12 µg/mL (≈ 0.359 µM)
MIC [13]: 0.5 µg/mL (≈ 1.5 µM)

Cc1cc(C)n2c1C=C1C=CC(CCC(=O)Nc3ccc(OCC(=O)N[C@@H]4C(=O)N5[C@@H]4SC(C)(C)[C@@H]5C(=O)O)cc3)=[N+]1[B-]2(F)F
Activity [14]: Active
Activity [15]: inactive
Activity [16]: inactive
Activity [17]: inactive
